Assay results published in publication PMC5959779 (ACS chemical biology, 2018).
Like-named read-outs stand apart in the source and are kept apart here. Each block holds one molecule with its values, some of them ahead of it. Peptide text beside a SMILES is read from it. * marks the point of attachment. Cbz = O=C(OCc1ccccc1)*; CH2F = FC*

What was measured:
caspase-8 C360A = assay: differential scanning fluorimetry thermal stability; format: binding; conditions: DSF; for TM Values, C360A: zinc salts at 50 μM; for effect on Tm of caspase-8 C360A: incubation with other metals
caspase-8 wild-type = assay: as above; format: binding; conditions: DSF; for TM Values, Wild Type: zinc salts at 50 μM
caspase-3 [1] = target: T1, caspase-3 (Homo sapiens, UniProt P42574); assay: caspase-3 cleavage of protein substrates PAK2 and PARP, metal panel; format: biochemical
T1 sequence (P42574 29-175 limits assumed): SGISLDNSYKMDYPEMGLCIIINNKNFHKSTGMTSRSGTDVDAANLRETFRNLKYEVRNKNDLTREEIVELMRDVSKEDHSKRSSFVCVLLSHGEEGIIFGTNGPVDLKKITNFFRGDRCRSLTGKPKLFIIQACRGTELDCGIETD
T1 sequence (P42574 176-277 limits assumed): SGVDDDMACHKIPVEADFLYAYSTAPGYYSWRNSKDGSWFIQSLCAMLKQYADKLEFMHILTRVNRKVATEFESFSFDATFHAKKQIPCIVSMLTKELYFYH

caspase-8 [2] = target: T2, caspase-8 (Homo sapiens, UniProt Q14790); assay: caspase-8 cleavage of procaspase-7; format: biochemical; conditions: metal panel
T2 sequence (Q14790 217-374 limits assumed): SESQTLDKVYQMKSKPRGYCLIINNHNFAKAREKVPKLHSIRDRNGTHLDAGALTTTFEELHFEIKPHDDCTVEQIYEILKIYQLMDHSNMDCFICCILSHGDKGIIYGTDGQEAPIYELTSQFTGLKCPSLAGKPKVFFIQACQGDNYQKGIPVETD
T2 sequence (Q14790 385-479 limits assumed): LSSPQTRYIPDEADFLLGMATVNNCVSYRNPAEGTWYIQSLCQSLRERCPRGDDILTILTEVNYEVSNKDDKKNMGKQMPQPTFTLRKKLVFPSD

caspase-7 [3] = target: T3, caspase-7 (Homo sapiens, UniProt P55210); assay: caspase-7 cleavage of fluorogenic tetrapeptide substrate DEVD-AMC; format: biochemical
T3 sequence (P55210 24-198 limits assumed): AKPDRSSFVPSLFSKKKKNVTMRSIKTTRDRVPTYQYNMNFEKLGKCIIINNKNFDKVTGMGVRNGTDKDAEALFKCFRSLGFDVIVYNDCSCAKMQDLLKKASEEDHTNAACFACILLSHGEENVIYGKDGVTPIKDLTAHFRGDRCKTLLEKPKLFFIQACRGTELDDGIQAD
T3 sequence (P55210 207-303 limits assumed): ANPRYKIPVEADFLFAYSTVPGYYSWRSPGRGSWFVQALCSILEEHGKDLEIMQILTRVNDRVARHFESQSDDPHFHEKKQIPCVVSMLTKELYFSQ

caspase-8 [4] = target: T2, caspase-8; assay: caspase-8 cleavage of fluorogenic tetrapeptide substrate LEHD-AMC; format: biochemical
caspase-7 [5] = target: T3, caspase-7; assay: caspase-7 cleavage of protein substrate PAK2, metal panel; format: biochemical
caspase-3 [6] = target: T1, caspase-3; assay: caspase-3 cleavage of fluorogenic tetrapeptide substrate DEVD-AMC; format: biochemical
[7] = read-out: KD for zinc; cited from earlier work
caspase-6 [8] = target: T4, caspase-6 (Homo sapiens, UniProt P55212); assay: Fluozin-3 competition zinc affinity; format: binding; conditions: competition with Fluozin-3
T4 sequence (P55212 24-179 limits assumed): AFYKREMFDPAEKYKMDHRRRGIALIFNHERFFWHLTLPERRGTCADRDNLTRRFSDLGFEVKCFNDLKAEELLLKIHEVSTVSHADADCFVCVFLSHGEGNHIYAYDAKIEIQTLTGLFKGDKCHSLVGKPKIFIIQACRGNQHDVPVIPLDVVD
T4 sequence (P55212 194-293 limits assumed): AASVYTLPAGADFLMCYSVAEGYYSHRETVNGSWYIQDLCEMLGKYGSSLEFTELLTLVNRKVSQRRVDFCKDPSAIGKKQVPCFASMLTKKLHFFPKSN
Outline: (§1)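 Caspase titrated into reactions holding a constant amount of zinc and the fluorescent zinc indicator Fluozin-3. Each reaction was left to reach equilibrium, then Fluozin-3 fluorescence was read, with signal falling as caspase competed for zinc. Mean ± SEM from three experiments on three separate days.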

caspase-8 [9] = target: T2, caspase-8; assay: size exclusion chromatography of caspase-8 oligomeric state; conditions: SEC after incubation
Outline: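 Oligomeric state of caspase-8 was resolved by size-exclusion chromatography into dimer and monomer peaks. Protein was run alone, after incubation with zVAD-FMK, or after inhibitor incubation followed by increasing zinc. Peak fractions were quantified as mean ± SEM from three experiments on three separate days.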

caspase-6 [10] = target: T4, caspase-6; conditions: read-out: IC50 (unbuffered); cited from earlier work
caspase-6 [11] = target: T4, caspase-6; assay: caspase-6 cleavage of preferred fluorogenic tetrapeptide substrate; format: biochemical
caspase-8 [12] = target: T2, caspase-8; assay: Fluozin-3 competition zinc affinity; format: binding; conditions: competition with Fluozin-3
Outline: as §1

caspase-3 [13] = target: T1, caspase-3; conditions: cited from earlier work
caspase-3 [14] = target: T1, caspase-3; assay: Fluozin-3 competition zinc affinity; format: binding; conditions: competition with Fluozin-3
Outline: as §1

caspase-3 [15] = target: T1, caspase-3; assay: zincon colorimetric zinc-binding stoichiometry; conditions: zincon absorbance at 620 nm
Outline: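 Caspase-3 and -7 were tested alone or with the active site occupied by zVAD; caspase-8 wild type and C360A were also tested. Mean ± SEM from three experiments on three separate days.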

[16] = tested on: caspase-7 variant H131A/C171A; assay: activity of caspase-7 variant in absence and presence of ZnCl2; format: biochemical; conditions: presence vs absence of ZnCl2
[17] = metal panel, peptide substrate DEVD-AMC
[18] = panel of biologically relevant metals
[19] = read-out: IC50 Values Unbuffered, total zinc, no zinc buffer, 10 nM caspase
[20] = zinc buffered (NTA), mixed model of inhibition, global fit

TM Values, C360A (caspase-8 C360A): 46.4 ± 0.2 °C
Tm increase (caspase-8 wild-type): 27 °C
TM Values, Wild Type (caspase-8 wild-type): 75.5 ± 0.3 °C
Structure (SMILES): CC[C@H](C)[C@H](NC(C)=O)C(=O)N[C@@H](CCC(=O)O)C(=O)N[C@H](C(=O)N[C@H](C=O)CC(=O)O)[C@@H](C)O [Ac-IETD-CHO, acetyl-Ile-Glu-Thr-Asp-aldehyde, reference compound] (Ac-IETD-aldehyde)

Structure (SMILES): [Cd] [Cadmium, cadmium]
effect on cleavage of protein substrate PARP (caspase-3 [1]): inhibitory effect
effect on cleavage of procaspase-7 (C186A) (caspase-8 [2]): minor impact
activity remained (caspase-7 [3]; [17]): 84%
activity remained (caspase-8 [4]; metal panel, peptide substrate LEHD-AMC): 12%
effect on cleavage of protein substrate PAK2 (caspase-7 [5]): had an inhibitory effect
activity remained (caspase-3 [6]; [17]): 39%

effect on cleavage of protein substrate PAK2 (caspase-3 [1]): did not observe
effect on cleavage of procaspase-7 (C186A) (caspase-8 [2]): minor impact
effect on Tm of caspase-8 C360A (caspase-8 C360A): failed to significantly alter
Structure (SMILES): [Cu] [Copper, copper]

Structure (SMILES): COc1ccc(N(CC(=O)O)CC(=O)O)c(OCCOc2cc(-c3c4cc(F)c(=O)cc-4oc4cc(O)c(F)cc34)ccc2NCC(=O)O)c1 [Fluozin-3]
Kd [7]: 0.015 µM

Structure (SMILES): [Zn+2] [Zinc, zinc]
effect on cleavage of protein substrate PARP (caspase-3 [1]): inhibitory effect
effect on cleavage of procaspase-7 (C186A) (caspase-8 [2]): significant impact
zinc affinity (KD via Cheng-Prusoff) (caspase-6 [8]): low nanomolar affinity
effect on peptide substrate cleavage (caspase-7 [3]; [18]): inhibited
IC50 (caspase-7 [3]; [19]): 1580 ± 750 nM
Ki (caspase-7 [3]; zinc buffered (citrate), mixed model of inhibition, global fit): 76.1 nM
caspase-8 eluting as dimer (caspase-8 [9]): 10%
caspase-8 eluting as monomer (caspase-8 [9]): 90%
IC50 (caspase-6 [10]): 4.5 µM
IC50 (caspase-6 [11]; [19]): 4.53 ± 1.1 µM
Ki (caspase-6 [11]; zinc buffered (NTA), assumed noncompetitive): 2.6 nM
effect on peptide substrate cleavage (caspase-8 [4]; [18]): inhibited
IC50 (caspase-8 [4]; [19]): 367 ± 38 nM
Ki (caspase-8 [4]; [20]): 4.3 nM
zinc affinity (KD via Cheng-Prusoff) (caspase-8 [12]): low nanomolar affinity
destabilization of caspase-8 C360A (Tm decrease) (caspase-8 C360A): 5 °C
zinc concentration at which caspase-3 is inhibited (caspase-3 [13]): ≥ 1.7 nM
zinc affinity (KD via Cheng-Prusoff) (caspase-3 [14]): low nanomolar affinity
zincs bound per caspase monomer (stoichiometry) (caspase-3 [15]): three
effect on peptide substrate cleavage (caspase-3 [6]; [18]): inhibited
IC50 (caspase-3 [6]; [19]): 104 ± 26 nM
Ki (caspase-3 [6]; [20]): 6.9 nM

Structure (SMILES): O=C(O)c1ccccc1NN=C(N=Nc1cc(S(=O)(=O)O)ccc1O)c1ccccc1 [Zincon]
Kd [7]: 12 µM

Structure (SMILES): [Cl-].[Cl-].[Zn+2] [ZnCl2]
effect on cleavage of protein substrate PAK2 (caspase-3 [1]): completely inhibited
effect on cleavage of protein substrate PAK2 (caspase-7 [5]): inhibited
destabilization of caspase-8 C360A (Tm decrease) (caspase-8 C360A): 5 °C
TM Values, C360A (caspase-8 C360A): 41.5 ± 0.9 °C
inhibition of variant activity [16]: inhibited by zinc in a similar fashion to wild-type
destabilization of caspase-8 (Tm decrease) (caspase-8 wild-type): approximately 3 °C
TM Values, Wild Type (caspase-8 wild-type): 44.5 ± 0.4 °C

Structure (SMILES): O=S(=O)([O-])[O-].[Zn+2] [ZnSO4]
effect on cleavage of protein substrate PAK2 (caspase-3 [1]): completely inhibited
effect on cleavage of protein substrate PAK2 (caspase-7 [5]): inhibited
destabilization of caspase-8 C360A (Tm decrease) (caspase-8 C360A): 5 °C
TM Values, C360A (caspase-8 C360A): 41.6 ± 0.6 °C
destabilization of caspase-8 (Tm decrease) (caspase-8 wild-type): approximately 3 °C
TM Values, Wild Type (caspase-8 wild-type): 44.8 ± 0.3 °C

effect on Tm of caspase-8 C360A (caspase-8 C360A): failed to significantly alter
Structure (SMILES): [Ca+2] [calcium]

Structure (SMILES): [Co] [cobalt]
effect on cleavage of protein substrate PAK2 (caspase-3 [1]): did not observe

effect on Tm of caspase-8 C360A (caspase-8 C360A): failed to significantly alter
Structure (SMILES): [Fe] [iron]

inhibition of caspase activity (caspase-7 [3]; two-hour incubation): completely inhibited
caspase-8 eluting as dimer (caspase-8 [9]): 63%
caspase-8 eluting as monomer (caspase-8 [9]): 37%
inhibition of caspase activity (caspase-3 [6]; two-hour incubation): completely inhibited
Structure (SMILES): CC(NC(=O)C(NC(=O)OCc1ccccc1)C(C)C)C(=O)NC(CC(=O)O)C(=O)CF (stereo not drawn) [zVAD-FMK, carbobenzoxy-Val-Ala-Asp-fluoromethylketone, reference compound] (Cbz-Val-Ala-Asp-CH2F; configuration not given here)
